Reference: ChEMBL document CHEMBL4219113, “Pyridazine and pyridazinone derivatives as potent and selective factor XIa inhibitors” (Bioorg Med Chem Lett, 2018)

Columns and labels:
[1] = test system: Plasma; assay: Anticoagulant activity in human plasma assessed as increase in activated partial thromboplastin time; assay type: functional
Outline: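 In vitro clotting test in human plasma measuring activated partial thromboplastin time (aPTT). EC1.5x is the concentration that extends aPTT to 1.5-fold.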

[2] = Oral bioavailability in dog at 0.5 mg/kg; assay type: ADME, organism-based, Canis lupus familiaris; details: in vivo
Outline: (§1)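 Dogs received cassette dosing at 0.2–0.5 mg/kg orally and 0.2–0.4 mg/kg intravenously. The iv vehicle was 10% DMAC, 10% EtOH, 10% PG and 70% water. The oral vehicle was 10% EtOH, 70% PEG400 and 20% TPGS.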

[3] = target: Coagulation factor XI (Homo sapiens, UniProt P03951); assay: Inhibition of human factor 11a using pyro-Glu-Pro-Arg-pNA as substrate measured after 10 to 120 mins by spectrophotometric method
Sequence of Coagulation factor XI (P03951 19-387 limits assumed): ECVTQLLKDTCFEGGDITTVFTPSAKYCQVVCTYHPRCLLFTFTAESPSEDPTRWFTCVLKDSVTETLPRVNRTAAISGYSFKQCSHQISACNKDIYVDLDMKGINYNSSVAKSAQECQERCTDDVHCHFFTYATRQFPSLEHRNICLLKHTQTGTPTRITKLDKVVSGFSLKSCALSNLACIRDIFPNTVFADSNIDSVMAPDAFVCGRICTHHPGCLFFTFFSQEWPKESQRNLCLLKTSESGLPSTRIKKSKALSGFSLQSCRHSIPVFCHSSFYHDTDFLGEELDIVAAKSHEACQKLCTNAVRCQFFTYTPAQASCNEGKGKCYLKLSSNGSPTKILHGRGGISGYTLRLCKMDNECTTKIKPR
Sequence of Coagulation factor XI (P03951 388-625 limits assumed): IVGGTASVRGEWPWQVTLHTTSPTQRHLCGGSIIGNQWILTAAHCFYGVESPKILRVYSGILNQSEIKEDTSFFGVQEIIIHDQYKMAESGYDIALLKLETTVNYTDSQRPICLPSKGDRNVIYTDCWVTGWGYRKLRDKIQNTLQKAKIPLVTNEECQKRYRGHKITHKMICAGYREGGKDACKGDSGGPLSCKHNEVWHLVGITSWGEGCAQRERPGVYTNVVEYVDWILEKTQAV

[4] = Half life in human liver microsomes pretreated for 5 mins followed by NADPH addition by UV-LC/MS analysis; assay type: ADME, microsome
[5] = Clearance in dog at 0.2 to 0.5 mg/kg, po or 0.2 to 0.4 mg/kg, iv administered as cassette dose; assay type: ADME, organism-based, Canis lupus familiaris; details: in vivo; outline: as §1
[6] = Volume of distribution at steady state in dog at 0.2 to 0.5 mg/kg, po or 0.2 to 0.4 mg/kg, iv administered as cassette dose; assay type: ADME, organism-based, Canis lupus familiaris; details: in vivo, read-out: Vdss; outline: as §1
[7] = Half life in dog at 0.2 to 0.5 mg/kg, po or 0.2 to 0.4 mg/kg, iv administered as cassette dose; assay type: ADME, organism-based, Canis lupus familiaris; details: in vivo; outline: as §1
[8] = Oral bioavailability in dog at 0.2 to 0.5 mg/kg; assay type: ADME, organism-based, Canis lupus familiaris; details: in vivo; outline: as §1
[9] = target: T1, Coagulation factor VII (Homo sapiens, UniProt P08709); assay: Inhibition of human factor 7a
T1 sequence (P08709 whole entry): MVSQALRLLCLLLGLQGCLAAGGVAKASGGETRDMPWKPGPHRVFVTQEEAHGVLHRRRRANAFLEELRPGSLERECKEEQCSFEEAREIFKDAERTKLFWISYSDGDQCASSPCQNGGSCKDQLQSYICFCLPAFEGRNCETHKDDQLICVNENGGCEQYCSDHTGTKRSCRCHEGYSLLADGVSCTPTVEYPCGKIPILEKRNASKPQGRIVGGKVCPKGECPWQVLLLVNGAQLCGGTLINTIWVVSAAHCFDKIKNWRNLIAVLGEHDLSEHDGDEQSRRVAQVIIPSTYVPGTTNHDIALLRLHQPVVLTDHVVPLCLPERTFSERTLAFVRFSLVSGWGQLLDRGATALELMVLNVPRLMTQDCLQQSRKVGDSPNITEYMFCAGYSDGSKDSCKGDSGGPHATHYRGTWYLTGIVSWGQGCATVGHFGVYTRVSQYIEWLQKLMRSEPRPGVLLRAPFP

[10] = target: Coagulation factor IX (Homo sapiens, UniProt P00740); assay: Inhibition of human factor 9a
Sequence of Coagulation factor IX (P00740 47-191 limits assumed): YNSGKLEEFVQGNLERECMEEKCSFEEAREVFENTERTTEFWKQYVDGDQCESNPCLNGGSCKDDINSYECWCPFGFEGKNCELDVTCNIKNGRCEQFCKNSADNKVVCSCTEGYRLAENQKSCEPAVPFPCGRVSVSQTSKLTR
Sequence of Coagulation factor IX (P00740 227-461 limits assumed): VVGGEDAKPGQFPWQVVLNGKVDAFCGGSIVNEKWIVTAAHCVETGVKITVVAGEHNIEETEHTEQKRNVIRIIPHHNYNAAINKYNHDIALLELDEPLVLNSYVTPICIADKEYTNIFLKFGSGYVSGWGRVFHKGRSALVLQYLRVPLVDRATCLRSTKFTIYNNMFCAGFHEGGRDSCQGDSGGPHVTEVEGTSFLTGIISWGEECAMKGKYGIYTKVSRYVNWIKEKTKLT

[11] = target: Coagulation factor X (Homo sapiens, UniProt P00742); assay: Inhibition of human factor 10a
Sequence of Coagulation factor X (P00742 41-179 limits assumed): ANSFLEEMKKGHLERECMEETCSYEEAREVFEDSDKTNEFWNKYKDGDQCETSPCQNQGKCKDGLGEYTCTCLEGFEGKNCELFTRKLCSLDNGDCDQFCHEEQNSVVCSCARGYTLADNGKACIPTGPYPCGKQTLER
Sequence of Coagulation factor X (P00742 235-488 limits assumed): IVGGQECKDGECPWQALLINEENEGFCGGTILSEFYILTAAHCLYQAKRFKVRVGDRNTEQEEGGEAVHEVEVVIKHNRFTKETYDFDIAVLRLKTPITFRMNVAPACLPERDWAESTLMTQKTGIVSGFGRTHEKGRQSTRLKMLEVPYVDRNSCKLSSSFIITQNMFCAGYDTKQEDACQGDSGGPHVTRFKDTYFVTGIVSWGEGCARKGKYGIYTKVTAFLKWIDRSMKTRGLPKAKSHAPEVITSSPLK

[12] = target: Prothrombin (Homo sapiens, UniProt P00734); assay: Inhibition of human thrombin
[13] = target: Trypsin (Homo sapiens, UniProt P07477+P07478+P35030); assay: Inhibition of human trypsin; assay type: protein assay
[14] = target: Plasma kallikrein (Homo sapiens, UniProt P03952); assay: Inhibition of human plasma kallikrein
Sequence of Plasma kallikrein (P03952 20-390 limits assumed): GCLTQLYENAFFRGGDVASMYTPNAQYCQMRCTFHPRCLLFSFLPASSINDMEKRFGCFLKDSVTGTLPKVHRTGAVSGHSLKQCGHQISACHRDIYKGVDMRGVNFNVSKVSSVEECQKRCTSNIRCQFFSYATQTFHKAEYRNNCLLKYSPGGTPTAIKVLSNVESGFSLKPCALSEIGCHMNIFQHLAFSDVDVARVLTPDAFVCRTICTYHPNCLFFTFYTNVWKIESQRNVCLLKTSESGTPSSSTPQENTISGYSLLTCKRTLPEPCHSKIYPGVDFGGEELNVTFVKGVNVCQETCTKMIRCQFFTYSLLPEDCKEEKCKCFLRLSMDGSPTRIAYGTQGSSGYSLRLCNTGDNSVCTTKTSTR
Sequence of Plasma kallikrein (P03952 391-638 limits assumed): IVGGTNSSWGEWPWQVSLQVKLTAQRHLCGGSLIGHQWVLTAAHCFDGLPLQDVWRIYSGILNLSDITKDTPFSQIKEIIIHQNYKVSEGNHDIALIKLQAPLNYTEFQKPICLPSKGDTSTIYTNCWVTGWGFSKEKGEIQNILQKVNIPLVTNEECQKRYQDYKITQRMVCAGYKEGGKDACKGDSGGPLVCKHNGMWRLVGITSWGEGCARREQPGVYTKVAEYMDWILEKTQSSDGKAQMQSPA

[15] = target: Vitamin K-dependent protein C (Homo sapiens, UniProt P04070); assay: Inhibition of human activated protein C
Sequence of Vitamin K-dependent protein C (P04070 43-197 limits assumed): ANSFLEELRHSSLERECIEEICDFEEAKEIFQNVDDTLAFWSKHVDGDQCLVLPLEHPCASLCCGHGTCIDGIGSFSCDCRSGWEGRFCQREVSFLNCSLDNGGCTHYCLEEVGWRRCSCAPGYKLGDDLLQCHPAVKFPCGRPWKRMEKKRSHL
Sequence of Vitamin K-dependent protein C (P04070 212-461 limits assumed): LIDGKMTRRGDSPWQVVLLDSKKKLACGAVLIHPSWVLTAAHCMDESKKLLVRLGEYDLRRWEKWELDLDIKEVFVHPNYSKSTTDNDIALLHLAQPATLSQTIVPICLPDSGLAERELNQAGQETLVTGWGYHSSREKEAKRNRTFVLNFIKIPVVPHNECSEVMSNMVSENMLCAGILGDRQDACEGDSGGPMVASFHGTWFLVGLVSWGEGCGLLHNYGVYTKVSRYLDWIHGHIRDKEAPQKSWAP

[16] = target: Plasminogen (Homo sapiens, UniProt P00747); assay: Inhibition of human plasmin
Sequence of Plasminogen (P00747 97-580 limits assumed): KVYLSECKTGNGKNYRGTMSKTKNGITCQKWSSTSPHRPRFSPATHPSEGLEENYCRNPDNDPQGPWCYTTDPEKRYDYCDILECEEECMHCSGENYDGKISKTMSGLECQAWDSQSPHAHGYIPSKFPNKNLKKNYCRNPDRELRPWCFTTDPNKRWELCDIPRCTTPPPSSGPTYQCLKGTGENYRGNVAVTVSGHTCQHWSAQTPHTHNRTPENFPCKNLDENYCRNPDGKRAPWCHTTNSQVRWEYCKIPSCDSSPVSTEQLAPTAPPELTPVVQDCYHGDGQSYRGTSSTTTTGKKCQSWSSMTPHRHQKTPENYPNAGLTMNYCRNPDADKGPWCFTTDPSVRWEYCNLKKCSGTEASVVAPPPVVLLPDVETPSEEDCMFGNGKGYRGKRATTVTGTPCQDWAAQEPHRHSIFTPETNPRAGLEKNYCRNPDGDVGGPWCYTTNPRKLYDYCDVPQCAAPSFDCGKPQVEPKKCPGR
Sequence of Plasminogen (P00747 581-810 limits assumed): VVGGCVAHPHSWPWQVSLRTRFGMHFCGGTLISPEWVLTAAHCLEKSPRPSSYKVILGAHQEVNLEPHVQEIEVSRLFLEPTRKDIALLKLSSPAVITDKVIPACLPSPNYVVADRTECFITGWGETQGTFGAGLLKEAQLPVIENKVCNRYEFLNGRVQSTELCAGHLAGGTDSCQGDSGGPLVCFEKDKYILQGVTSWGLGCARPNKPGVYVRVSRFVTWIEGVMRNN

[17] = target: Tissue-type plasminogen activator (Homo sapiens, UniProt P00750); assay: Inhibition of human TPA
Sequence of Tissue-type plasminogen activator (P00750 whole entry): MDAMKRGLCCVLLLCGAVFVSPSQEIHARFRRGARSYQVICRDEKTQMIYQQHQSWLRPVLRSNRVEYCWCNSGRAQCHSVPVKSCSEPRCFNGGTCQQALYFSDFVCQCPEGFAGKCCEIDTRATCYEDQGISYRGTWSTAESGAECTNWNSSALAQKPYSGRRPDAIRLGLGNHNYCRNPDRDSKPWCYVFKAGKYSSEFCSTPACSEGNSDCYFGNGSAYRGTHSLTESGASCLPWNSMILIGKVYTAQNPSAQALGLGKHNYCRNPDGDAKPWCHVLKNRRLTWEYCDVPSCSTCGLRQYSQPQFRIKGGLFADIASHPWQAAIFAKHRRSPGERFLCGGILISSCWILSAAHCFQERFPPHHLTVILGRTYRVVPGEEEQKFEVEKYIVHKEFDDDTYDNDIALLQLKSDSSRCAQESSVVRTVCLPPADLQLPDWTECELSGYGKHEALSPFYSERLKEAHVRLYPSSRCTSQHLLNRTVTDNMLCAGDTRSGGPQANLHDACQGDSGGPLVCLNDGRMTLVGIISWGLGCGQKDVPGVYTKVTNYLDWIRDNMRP

[18] = target: Urokinase-type plasminogen activator (Homo sapiens, UniProt P00749); assay: Inhibition of human urokinase
[19] = Inhibition of human chymotrypsin

Ki [3] [nM] | half-life [4] [min] | clearance [5] [mL/min/kg] | Vd [6] [L/kg] | half-life [7] [min] | bioavailability [8] [%] | SMILES | EC1.5 [1] [µM] | further results
– | – | – | – | – | – | COC(=O)Nc1ccc(-c2nc([C@H](Cc3ccccc3)NC(=O)/C=C/c3cc(Cl)ccc3-n3cnnn3)[nH]c2Cl)cc1 | 5.3 | –
– | – | – | – | – | – | COC(=O)Nc1ccc(-c2ccnc([C@H](Cc3ccccc3)NC(=O)/C=C/c3cc(Cl)ccc3-n3cnnn3)c2)cc1 | >40 | bioavailability [2]: 34%
6.6 | 36 | 24.7 | 1.2 | 54 | < 3 | COC(=O)Nc1ccc(-c2cc([C@H](CC(=O)N3CC[C@@H](O)C3)NC(=O)/C=C/c3cc(Cl)ccc3-n3cnnn3)c(Cl)nn2)cc1 | 1.6 | –
12 | 2.8 | – | – | – | – | COC(=O)Nc1ccc(-c2cc([C@H](Cc3ccncc3)NC(=O)/C=C/c3cc(Cl)ccc3-n3cnnn3)nnc2Cl)cc1 | 6.2 | –
36 | – | – | – | – | – | COC(=O)Nc1ccc(-c2cc([C@H](Cc3ccccc3)NC(=O)/C=C/c3cc(Cl)ccc3-n3cnnn3)nnc2OC)cc1 | 50 | –
11 | – | – | – | – | – | COC(=O)Nc1ccc(-c2cc([C@H](Cc3ccccc3)NC(=O)/C=C/c3cc(Cl)ccc3-n3cnnn3)nnc2C(=O)O)cc1 | 32 | –
10 | 5.1 | 9.2 | 1.2 | 120 | 14 | COC(=O)Nc1ccc(-c2cc([C@H](Cc3ccccc3)NC(=O)/C=C/c3cc(Cl)ccc3-n3cnnn3)nnc2C)cc1 | 11 | Ki [9]: > 13300 nM; Ki [10]: 39300 nM; Ki [11]: > 3000 nM; Ki [12]: > 13300 nM; Ki [13]: > 6220 nM; Ki [14]: 1370 nM; Ki [15]: > 64400 nM; Ki [16]: > 53400 nM; Ki [17]: > 14700 nM; Ki [18]: > 29700 nM; Ki [19]: > 27200 nM
1.9 | 31 | 15.5 | 2.1 | 108 | < 3 | COC(=O)Nc1ccc(-c2cc([C@H](Cc3ccccc3)NC(=O)/C=C/c3cc(Cl)ccc3-n3cnnn3)c(Cl)nn2)cc1 | 2.2 | Ki [9]: 3280 nM; Ki [10]: 22000 nM; Ki [11]: 1940 nM; Ki [12]: 10600 nM; Ki [13]: 3730 nM; Ki [14]: 192 nM; Ki [15]: 16300 nM; Ki [16]: 4490 nM; Ki [17]: 994 nM; Ki [18]: 13300 nM; Ki [19]: 29600 nM
4.1 | 9.6 | 18.2 | 1.4 | 66 | < 3 | COC(=O)Nc1ccc(-c2cc([C@H](Cc3ccccc3)NC(=O)/C=C/c3cc(Cl)ccc3-n3cnnn3)cnn2)cc1 | 3.5 | –
89 | – | – | – | – | – | COC(=O)Nc1ccc(-c2cc([C@H](C[C@@H]3CCCN(C(C)=O)C3)NC(=O)/C=C/c3cc(Cl)ccc3-n3cnnn3)nnc2Cl)cc1 | 8.8 | –
22 | – | – | – | – | – | COC(=O)Nc1ccc(-c2cc([C@H](Cc3ccccc3)NC(=O)/C=C/c3cc(Cl)ccc3-n3cnnn3)c(=O)[nH]n2)cc1 | 19 | –
6.1 | – | – | – | – | – | COC(=O)Nc1ccc(-c2cc([C@H](Cc3ccccc3)NC(=O)/C=C/c3cc(Cl)ccc3-n3cnnn3)c(C)nn2)cc1 | 14 | –
10 | 12 | – | – | – | – | COC(=O)Nc1ccc(-c2cc([C@H](Cc3cccc(F)c3)NC(=O)/C=C/c3cc(Cl)ccc3-n3cnnn3)nnc2Cl)cc1 | 17 | –
9.6 | 8.6 | 6.3 | 2.3 | 426 | 16 | COC(=O)Nc1ccc(-c2cc([C@H](Cc3ccccc3)NC(=O)/C=C/c3cc(Cl)ccc3-n3cnnn3)nnc2Cl)cc1 | 9.3 | Ki [9]: > 13300 nM; Ki [10]: > 73700 nM; Ki [11]: 200 nM; Ki [12]: > 13300 nM; Ki [13]: > 6220 nM; Ki [14]: > 6000 nM; Ki [15]: > 64400 nM; Ki [16]: 76600 nM; Ki [17]: 10100 nM; Ki [18]: > 29700 nM; Ki [19]: > 27200 nM
31 | – | – | – | – | – | CNC(=O)c1nnc([C@H](Cc2ccccc2)NC(=O)/C=C/c2cc(Cl)ccc2-n2cnnn2)cc1-c1ccc(NC(=O)OC)cc1 | 45 | –
7 | 9.1 | 8.9 | 1.3 | 108 | 18 | COC(=O)Nc1ccc(-c2cnnc([C@H](Cc3ccccc3)NC(=O)/C=C/c3cc(Cl)ccc3-n3cnnn3)c2)cc1 | 14 | Ki [9]: > 13300 nM; Ki [11]: 840 nM; Ki [12]: > 13300 nM; Ki [13]: > 6220 nM; Ki [14]: 268 nM; Ki [15]: 68000 nM; Ki [16]: 38100 nM; Ki [17]: > 14700 nM; Ki [18]: > 29700 nM; Ki [19]: 11900 nM
26 | – | – | – | – | – | COC(=O)Nc1ccc(-c2cc([C@H](CC(=O)N3CC[C@@H](O)C3)NC(=O)/C=C/c3cc(Cl)ccc3-n3cnnn3)nnc2Cl)cc1 | 7.5 | –
10 | – | – | – | – | – | COC(=O)Nc1ccc(-c2cc([C@H](Cc3ccccc3)NC(=O)/C=C/c3cc(Cl)ccc3-n3cnnn3)n[nH]c2=O)cc1 | 11 | –
9.3 | 20 | 5.1 | 1.5 | 402 | 12 | COC(=O)Nc1ccc(-c2cc([C@H](Cc3ccc(F)cc3)NC(=O)/C=C/c3cc(Cl)ccc3-n3cnnn3)nnc2Cl)cc1 | 22 | –
4 | – | – | – | – | – | COC(=O)Nc1ccc(-c2cc([C@H](CC(=O)N3CCN(C)CC3)NC(=O)/C=C/c3cc(Cl)ccc3-n3cnnn3)c(Cl)nn2)cc1 | 0.9 | –
